The values that follow come from PMC6815762 (Drug Design, Development and Therapy, 2019).

The subject of test [1] is hCMEC/D3 cells. Kind of test: Cell proliferation assay. In kind it is cell-based, human. The settings on record: 48 hr incubation, MTT, 570 nm, p > 0.05.
In test [2] the target is integrin αvβ3 (Homo sapiens, UniProt P05106+P06756). Kind of test: Determination of the dissociation constant by ELISA. In kind it is binding. An outline of the steps:
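Solution-phase ELISA after Friguet. Integrin αvβ3 (serial, 0.5–32 nM) was equilibrated with test peptide (0.5 nM) for 4 hrs at 37°C. The mixture was moved to wells precoated with anti-integrin αvβ3 antibody (1:50) for 1 hr at room temperature, washed, and bound complexes detected by ELISA. Absorbance was taken without receptor (A0) and at each receptor concentration (A). Run in triplicate; Kd from one-site specific binding nonlinear regression.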
(In general: In an ELISA, binding on a coated surface is turned into a signal by an enzyme label.)

The subject of test [3] is hCMEC/D3 cells. Kind of test: Tube formation assay on Matrigel. The class given is cell-based, human. The settings on record: VEGF 10 ng/mL, positive control, 12 hr.
In test [4] the target is integrin αvβ3 (UniProt P06756). Kind of test: ELISA.

Peptide text beside a SMILES is read from it.

Chain of integrin αvβ3 (UniProt P06756) (P06756 31-1048, chain 1 of 2): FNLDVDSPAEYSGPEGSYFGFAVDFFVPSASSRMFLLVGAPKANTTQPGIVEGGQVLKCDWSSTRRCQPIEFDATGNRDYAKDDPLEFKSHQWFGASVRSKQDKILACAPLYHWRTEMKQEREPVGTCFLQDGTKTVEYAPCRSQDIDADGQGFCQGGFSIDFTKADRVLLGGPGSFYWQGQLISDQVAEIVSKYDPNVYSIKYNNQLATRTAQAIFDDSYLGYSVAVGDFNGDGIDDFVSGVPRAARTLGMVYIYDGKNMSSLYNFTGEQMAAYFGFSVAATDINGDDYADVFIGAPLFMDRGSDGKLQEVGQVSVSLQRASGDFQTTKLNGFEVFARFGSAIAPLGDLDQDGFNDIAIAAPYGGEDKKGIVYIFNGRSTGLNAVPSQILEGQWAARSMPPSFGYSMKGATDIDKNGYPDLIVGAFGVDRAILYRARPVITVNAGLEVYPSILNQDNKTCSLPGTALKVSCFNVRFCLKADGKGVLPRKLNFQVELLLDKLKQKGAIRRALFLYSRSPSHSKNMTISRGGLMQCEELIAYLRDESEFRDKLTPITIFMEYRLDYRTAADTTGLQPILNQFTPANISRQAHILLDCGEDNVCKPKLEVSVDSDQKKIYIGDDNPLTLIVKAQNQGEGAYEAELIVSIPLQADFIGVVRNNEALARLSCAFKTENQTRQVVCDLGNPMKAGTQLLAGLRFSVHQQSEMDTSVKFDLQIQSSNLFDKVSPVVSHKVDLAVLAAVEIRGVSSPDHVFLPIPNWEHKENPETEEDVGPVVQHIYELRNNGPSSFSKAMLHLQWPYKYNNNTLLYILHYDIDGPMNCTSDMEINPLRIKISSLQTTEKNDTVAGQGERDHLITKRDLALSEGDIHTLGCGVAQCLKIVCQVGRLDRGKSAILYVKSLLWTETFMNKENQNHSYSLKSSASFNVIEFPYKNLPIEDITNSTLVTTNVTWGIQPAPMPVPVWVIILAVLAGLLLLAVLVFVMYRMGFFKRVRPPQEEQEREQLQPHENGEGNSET
Chain of integrin αvβ3 (UniProt P06756) (P05106 27-788, chain 2 of 2, further chain): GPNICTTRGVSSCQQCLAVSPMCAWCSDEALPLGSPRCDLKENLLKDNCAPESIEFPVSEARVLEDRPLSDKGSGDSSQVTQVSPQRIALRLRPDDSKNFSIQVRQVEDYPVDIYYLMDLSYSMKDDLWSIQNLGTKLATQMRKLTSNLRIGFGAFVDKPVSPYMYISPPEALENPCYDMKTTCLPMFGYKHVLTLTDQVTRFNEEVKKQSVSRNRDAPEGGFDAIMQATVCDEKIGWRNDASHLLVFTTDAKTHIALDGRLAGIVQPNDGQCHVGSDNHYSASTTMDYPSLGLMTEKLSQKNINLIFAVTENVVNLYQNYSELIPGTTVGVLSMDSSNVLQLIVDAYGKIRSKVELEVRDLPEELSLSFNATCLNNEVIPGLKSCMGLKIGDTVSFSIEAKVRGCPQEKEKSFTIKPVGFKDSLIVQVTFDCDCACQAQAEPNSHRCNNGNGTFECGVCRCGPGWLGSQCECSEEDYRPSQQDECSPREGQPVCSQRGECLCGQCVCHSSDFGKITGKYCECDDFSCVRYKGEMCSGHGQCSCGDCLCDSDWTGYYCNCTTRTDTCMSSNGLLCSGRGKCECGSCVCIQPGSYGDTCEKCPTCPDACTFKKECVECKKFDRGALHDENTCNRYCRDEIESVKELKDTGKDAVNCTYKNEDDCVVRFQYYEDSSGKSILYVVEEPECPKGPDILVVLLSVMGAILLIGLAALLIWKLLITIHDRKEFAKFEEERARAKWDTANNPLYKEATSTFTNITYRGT
Chain of integrin αvβ3 (Homo sapiens, UniProt P05106+P06756) (P06756 31-1048): as the sequence (P06756 31-1048, chain 1 of 2) above
Chain of integrin αvβ3 (Homo sapiens, UniProt P05106+P06756) (P05106 27-788): as the sequence (P05106 27-788, chain 2 of 2, further chain) above

In the case of `N=C(N)NCCC[C@H](NC(=O)[C@@H]1CCCN1C(=O)[C@H](Cc1c[nH]c2ccccc12)NC(=O)[C@H](CCCNC(=N)N)NC(=O)[C@H](Cc1ccccc1)NC(=O)[C@H](CC(=O)O)NC(=O)CNC(=O)[C@@H](N)CCCNC(=N)N)C(=O)O` [GCPF] (H-RGDFRWPR-OH), the proliferation inhibition rate is listed as 0.15% in test [1] (1 μg/mL), 13.49% in test [1] (10 μg/mL), 3.90% in test [1] (100 μg/mL) and 1.98% in test [1] (1000 μg/mL). Binding in test [2] was put at a Kd of 2.41 ± 0.455 nM.

Take VEGF: the “tube formation, result in words” value in test [3] is reported as “the tube-like structures were developed from clear elongated cell bodies, which connected to form a polygon network”.

For RGDFRWPR [GCPF peptide], the Kd – broadly, the equilibrium constant for the complex coming apart – in test [4] was determined as 2.41 nM. In other words, the single-digit nanomolar range.
